Published values gathered from unrelated publications.
Each line is one published result; the experiments were not run side by side.
Effect on: cell growth or viability

C[C@H]1[C@H](OC(=O)CCC(=O)O)O[C@@H]2O[C@@]3(C)CC[C@H]4[C@H](C)CC[C@@H]1[C@@]24OO3 — IC50 (SH-SY5Y; resazurin): 4.6 µM
CC1(C)CCC(CN2CCN(c3ccc(C(=O)NS(=O)(=O)c4ccc(NCC5CCOCC5)c([N+](=O)[O-])c4)c(Oc4cnc5[nH]ccc5c4)c3)CC2)=C(c2ccc(Cl)cc2)C1 — IC50 (MM.1R; ATP luminescence; 48 h): 7.46 µM
COc1cc2c3c(n(CCCN4CCOCC4)c(=O)c2cc1OC)-c1nc2c(cc1C3=O)OCO2 — IC50 (SK-N-MC; MTS; 72 h): 0.698 µM
CC(C)(C)c1cnc(CSc2cnc(NC(=O)C3CCN(CCCCCSc4cccc5c4CN(C4CCC(=O)NC4=O)C5=O)CC3)s2)o1 (stereo not drawn) — viability (HuT78; trypan blue; 0.5 µM; 48 h): 13.4%
COc1cc2c3c(n(CCCNC(C)C)c(=O)c2cc1OC)-c1nc2c(cc1C3=O)OCO2 — IC50 (SK-N-MC; MTS; 72 h): 0.15 µM
COc1cc(NC(C)CCCN)c2ncccc2c1 (stereo not drawn) — IC50 (SH-SY5Y; resazurin): > 50 µM
COc1cc2c3c(n(CCCn4ccnc4)c(=O)c2cc1OC)-c1nc2c(cc1C3=O)OCO2 — IC50 (SK-N-MC; MTS; 72 h): 0.17 µM
Nc1ccc(/C=C/C(=O)NCc2cc3cc(-c4ccc(C(=O)N5CCC(F)(F)CC5)cc4)cc(-c4ccc(F)cc4)c3o2)cn1 — IC50 (Pan02; CCK-8; 72 h): 1.64 µM
C=CC(=O)NC1CCN(c2ncc3ncnc(Nc4ccc(Oc5ccc6c(c5)ncn6C)c(C)c4)c3n2)CC1 — EC50 (SNU668): 0.0349 µM
OC(c1cc(C(F)(F)F)nc2c(C(F)(F)F)cccc12)C1CCCCN1 (stereo not drawn) — IC50 (SH-SY5Y; resazurin): 8 µM
Nc1ccc(/C=C/C(=O)N2CCc3c(oc4c(-c5ccc(F)cc5)cc(-c5ccc(C(=O)N6CCOCC6)nn5)cc34)C2)cn1 — IC50 (Pan02; CCK-8; 72 h): 0.57 µM
CC(C)(C)c1cnc(CSc2cnc(NC(=O)C3CCN(CCCCCCCCSc4cccc5c4CN(C4CCC(=O)NC4=O)C5=O)CC3)s2)o1 (stereo not drawn) — viability (HuT78; trypan blue; 1 µM; 48 h): 10.5%
C=C(F)C(=O)N1CCN(c2nc(OC[C@@H]3CCCN3C)nc3c2CCN(c2cccc4cccc(Cl)c24)C3)C[C@@H]1CC#N — IC50 (Lu-99; ATP luminescence; 3D culture): 0.0213 µM
CCN(CCO)CCCC(C)Nc1ccnc2cc(Cl)ccc12 (stereo not drawn) — IC50 (SH-SY5Y; resazurin): > 50 µM
C#Cc1nc(C2=C(C)C(O)CC2)cs1 (stereo not drawn) — CC50 (HT-1080): 0.96 µM
